Assay results published in ChEMBL document CHEMBL1149903, “Synthesis and biological evaluation of thiobenzanilides as anticancer agents” (Bioorg Med Chem, 2008).
The source made the active and inactive calls. No cut-off for these calls is given here.

Tests used:
A-375 [1] = assay: Cytotoxicity against human A375 cells at 10 uM by MTS assay; type: functional; conditions: read-out: Survival
Outline: (§1)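 MTS proliferation assay. Cells were seeded at 2500 cells/well and incubated overnight, then exposed to compound at 10 µM for 24 h. MTS tetrazolium premixed with phenazine ethosulfate was then added and incubated 1–2 h at 37 °C. Absorbance was read at 490 nm against a 690 nm reference. Value reported is survival as % of control.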

K562 = assay: Cytotoxicity against human K562 cells at 10 uM by MTS assay; type: functional; conditions: read-out: Survival; outline: as §1
[2] = Cytotoxicity against human 293T cells at 10 uM by MTS assay; type: cell-based, HEK-293T; conditions: read-out: Survival; outline: as §1
A-375 [3] = assay: Cell cycle arrest in human A375 cells assessed as accumulation at G1 phase at 10 uM after 24 hrs by flow cytometry; type: functional
Outline: (§2)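 A375 cells exposed 24 h to 10 µM agent, DMSO control. Harvested by trypsinization, washed in PBS, fixed in ice-cold 70% ethanol 30 min. RNase A 1 mg/mL (with trisodium citrate) at 37 °C 30 min. Stained with PI/citrate/Triton X-100 DNA solution 30 min at room temperature in the dark. DNA content of 10,000 events read by flow cytometry; phase percentages calculated.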

A-375 [4] = assay: Cell cycle arrest in human A375 cells assessed as accumulation at S phase at 10 uM after 24 hrs by flow cytometry; type: functional; outline: as §2
A-375 [5] = assay: Cell cycle arrest in human A375 cells assessed as accumulation at G2/M phase at 10 uM after 24 hrs by flow cytometry; type: functional; outline: as §2
A-375 [6] = assay: Induction of apoptosis in human A375 cells assessed as disruption of mitochondrial membrane potential at 10 uM after 24 hrs of labeling with rhodamine 123-dye by flow cytometry; type: functional, cell-based
Outline: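 Exponentially growing A375 cells treated 24 h at 10 µM, then trypsinized and pelleted. Resuspended in rhodamine 123 (10 µg/mL) for 30 min at room temperature, washed twice in PBS and read at once by flow cytometry (FL-1, 530/30 nm band pass).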

A-375 [7] = assay: Effect on intracellular ATP content in human A375 cells at 10 uM after 24 hrs by firefly luciferase luminescence relative to control; type: functional
Outline: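 Intracellular ATP measured by firefly luciferin–luciferase bioluminescence (ATPlite kit). A375 cells treated 24 h with 10 µM agent, then lysed; debris removed by centrifugation and supernatant assayed. Relative ATP expressed as percentage of the 0 µM level.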

A-375 [8] = assay: Induction of apoptosis in human A375 cells assessed as annexin V-FITC cells at 10 uM after 24 hrs by annexin V-FITC and PI staining; type: functional
Outline: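 After 24 h at 10 µM, 10⁶ A375 cells per sample were stained with annexin V-FITC and PI at the same time and analysed by flow cytometry. Annexin V⁺/PI⁻ cells were scored as early apoptotic and annexin V⁺/PI⁺ cells as necrotic.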

A-375 [9] = assay: Induction of apoptosis in human A375 cells assessed as caspase 3 activation at 10 uM after 24 hrs by Western blot analysis relative to control; type: functional, cell-based
Outline: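 Lysates of A375 cells exposed 24 h to 10 µM agent; 40 µg protein per lane run on 10% SDS-PAGE and transferred to PVDF. Blocked in 5% skim milk in PBS-T, then probed with rabbit polyclonal anti-caspase-3 (p20 active form), with actin as loading control. HRP secondary and chemiluminescence detection; band amounts quantified by densitometry.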

A-375 [10] = assay: Induction of apoptosis in human A375 cells assessed as increase in intracellular H2O2 release at 10 uM after 4 hrs
A-375 [11] = assay: Induction of apoptosis in human A375 cells assessed as increase in intracellular H2O2 release at 10 uM after 4 hrs in presence of catalase

| SMILES | viability at 10 µM (A-375 [1]) [%] | viability at 10 µM (K562) [%] | viability at 10 µM [2] [%] | Activity (A-375 [3]) [%] | Activity (A-375 [4]) [%] | Activity (A-375 [5]) [%] | Activity (A-375 [6]) | Activity (A-375 [7]) [%] | Activity (A-375 [8]) [%] | Activity (A-375 [9]) | Activity (A-375 [10]) | Activity (A-375 [11]) |
| --- | --- | --- | --- | --- | --- | --- | --- | --- | --- | --- | --- | --- |
| O=[N+]([O-])c1ccc(C(=S)Nc2ccc(C(F)(F)F)cc2)cc1 | 36.2 | 41.4 | 41.2 | 55.4 | 17.1 | 27.6 | Active | 63.1 | 33 | Active | Active | inactive |
| O=C(Nc1ccc([N+](=O)[O-])cc1)c1ccc([N+](=O)[O-])cc1 | 70.5 | 71.3 | 85.2 | – | – | – | – | – | – | – | – | – |
| O=C(Nc1ccc(C(F)(F)F)cc1)c1ccc([N+](=O)[O-])cc1 | 87.2 | 81.3 | 87.7 | – | – | – | – | – | – | – | – | – |
| O=[N+]([O-])c1ccc(NC(=S)c2ccc([N+](=O)[O-])cc2)cc1 | 39.1 | 47.9 | 44 | 59.9 | 11.3 | 28.9 | Active | 83.6 | 16.3 | Active | Active | inactive |
| O=C(Nc1ccc(Br)cc1)c1ccc([N+](=O)[O-])cc1 | 81.1 | 89.1 | 86.9 | – | – | – | – | – | – | – | – | – |
| O=[N+]([O-])c1ccc(C(=S)Nc2ccc(Br)cc2)cc1 | 43 | 42.9 | 48.4 | 58.4 | 12.7 | 29 | Active | 66.1 | 7.5 | Active | Active | inactive |
